Reference: ChEMBL document CHEMBL1144585, “Synthesis and evaluation of N-acetyl-L-tyrosine based compounds as PPARalpha selective activators” (Eur J Med Chem, 2007)

Assays:
[1] = molecular target: T1, Peroxisome proliferator-activated receptor gamma (Homo sapiens) (UniProt P37231); experiment: Agonist activity at human recombinant PPARgamma at 30 uM by GAL4 transactivation assay relative to control; assay type: functional
T1 sequence (whole entry): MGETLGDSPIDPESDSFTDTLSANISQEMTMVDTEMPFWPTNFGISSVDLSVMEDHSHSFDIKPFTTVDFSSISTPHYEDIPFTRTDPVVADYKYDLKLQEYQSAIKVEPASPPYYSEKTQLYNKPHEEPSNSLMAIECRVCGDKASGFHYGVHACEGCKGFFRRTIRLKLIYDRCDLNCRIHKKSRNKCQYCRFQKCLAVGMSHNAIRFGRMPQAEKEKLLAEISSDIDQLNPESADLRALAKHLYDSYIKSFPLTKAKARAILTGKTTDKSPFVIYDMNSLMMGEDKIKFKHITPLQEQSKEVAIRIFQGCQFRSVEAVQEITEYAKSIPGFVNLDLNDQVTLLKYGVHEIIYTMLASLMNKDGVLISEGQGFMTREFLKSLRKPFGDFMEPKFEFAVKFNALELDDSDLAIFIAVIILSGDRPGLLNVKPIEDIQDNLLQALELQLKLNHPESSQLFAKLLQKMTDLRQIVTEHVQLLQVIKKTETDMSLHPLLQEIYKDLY
Outline: (§1)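 Cell-based transcription assay: cells transfected with a GAL4–PPAR chimeric receptor expression plasmid, with luciferase gene activation as the read-out. PPARα was tested at 50 µM against WY 14,643 as the reference. PPARγ was tested at 30 µM against rosiglitazone as the reference. Values are fold activation at the same concentration.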

[2] = molecular target: T2, Peroxisome proliferator-activated receptor alpha (Homo sapiens) (UniProt Q07869); experiment: Agonist activity at human recombinant PPARalpha at 50 uM by GAL4 transactivation assay relative to control; assay type: functional; outline: as §1
T2 sequence (whole entry): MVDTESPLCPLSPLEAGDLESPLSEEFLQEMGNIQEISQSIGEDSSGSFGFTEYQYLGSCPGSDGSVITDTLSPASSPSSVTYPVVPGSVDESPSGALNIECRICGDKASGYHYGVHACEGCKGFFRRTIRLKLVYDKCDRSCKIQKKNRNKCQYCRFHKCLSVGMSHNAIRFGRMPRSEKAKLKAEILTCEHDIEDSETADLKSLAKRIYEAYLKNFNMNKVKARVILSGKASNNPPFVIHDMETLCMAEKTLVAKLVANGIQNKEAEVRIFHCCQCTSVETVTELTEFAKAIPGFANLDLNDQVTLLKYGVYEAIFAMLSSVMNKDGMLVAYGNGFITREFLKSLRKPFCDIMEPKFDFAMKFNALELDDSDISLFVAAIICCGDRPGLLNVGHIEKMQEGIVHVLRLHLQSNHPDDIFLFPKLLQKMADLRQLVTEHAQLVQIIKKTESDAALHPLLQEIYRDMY

| Compound | Fold change [1] | Fold change [2] |
| --- | --- | --- |
| CCOC(=O)[C@H](Cc1ccc(OCc2c3ccccc3cc3ccccc23)cc1)NC(C)=O | 0.8 | 2.3 |
| CCOC(=O)[C@H](Cc1ccc(OCCC(=O)Nc2ccccc2C(F)(F)F)cc1)NC(C)=O | 1.8 | 1 |
| CCOC(=O)[C@H](Cc1ccc(OCCN(CC)c2cccc(C)c2)cc1)NC(C)=O | 1.1 | 2.9 |
| CCOC(=O)[C@H](Cc1ccc(OCCn2c3ccccc3c3ccccc32)cc1)NC(C)=O | 5.4 | 1.6 |
| Cc1cccc(Nc2cc(Cl)nc(SCC(=O)O)n2)c1C | – | 4.2 |
| CCOC(=O)[C@H](Cc1ccc(OCCOc2ccc(C(=O)c3ccc(Cl)cc3)cc2)cc1)NC(C)=O | 0.9 | 3.3 |
| CN(CCOc1ccc(CC2SC(=O)NC2=O)cc1)c1ccccn1 (stereo not given) | 27.2 | – |
| CC(=O)N[C@@H](Cc1ccc(OCCn2c3ccccc3c3ccccc32)cc1)C(=O)O | 4.2 | 3.4 |
| CC(=O)N[C@@H](Cc1ccc(OCCC(=O)Nc2ccccc2C(F)(F)F)cc1)C(=O)O | 1.2 | 2.5 |

Other lines, results leading:

| Fold change [1] | Fold change [2] | Compound |
| --- | --- | --- |
| 5.4 | 4.4 | COc1ccc(COc2ccc(C[C@H](NC(C)=O)C(=O)O)cc2)cc1 |
| 2.4 | 4.6 | CC(=O)N[C@@H](Cc1ccc(OCCOc2ccc(C(=O)c3ccc(Cl)cc3)cc2)cc1)C(=O)O |
| 1 | 2 | CCOC(=O)[C@H](Cc1ccc(OCc2ccc(Cl)cc2)cc1)NC(C)=O |
| 1.4 | 3.2 | CCN(CCOc1ccc(C[C@H](NC(C)=O)C(=O)O)cc1)c1cccc(C)c1 |
| 1.9 | 3 | CC(=O)N[C@@H](Cc1ccc(OCc2ccc(Cl)cc2)cc1)C(=O)O |
| 1.3 | 3.1 | CC(=O)N[C@@H](Cc1ccc(OCc2c3ccccc3cc3ccccc23)cc1)C(=O)O |
| 1.3 | 2.4 | CCOC(=O)[C@H](Cc1ccc(OCc2ccc(OC)cc2)cc1)NC(C)=O |
